Key:
[1] = system: KM12; experiment: Cytotoxicity against human KM12 cells after 48 hrs by SRB assay; type: functional; settings: KM12, 48 h
Outline: (§1)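 NCI-60 five-dose screen at 10−8 to 10−4 M. Cells were plated at 5,000–40,000/well in RPMI 1640 with 5% FBS and 2 mM L-glutamine, then preincubated 24 h, and time-zero plates were TCA-fixed. Compound was added from DMSO stocks and exposed 48 h at 37 °C. Cells were TCA-fixed, SRB-stained, and read at 515 nm. LC50 is the concentration halving the cell population through cell death.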

[2] = Antileukemic activity against human AML05 cells after 24 hrs by annexin V/7-AAD staining-based flow cytometric analysis; type: functional, cell-based
Outline: (§2)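 Primary AML specimens from consenting donors, isolated by Ficoll-Paque gradient and sometimes cryopreserved. Cells were held 1 h in serum-free IMDM with 20% BIT 9500, LDL and β-mercaptoethanol before drug (DMSO stock diluted in PBS, ≤0.5% DMSO final). Exposure was 24 h over 0.5-10 μM. Annexin V/7-AAD double-negative cells, normalized to vehicle, gave the EC50. Run in triplicate.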

[3] = system: A549; experiment: Cytotoxicity against human A549 cells after 48 hrs by SRB assay; type: functional; settings: A549, 48 h; outline: as §1
[4] = Potency index, ratio of parthenolide EC50 to compound EC50 for human M9-ENL1 cells; type: functional
[5] = system: OVCAR-8; experiment: Cytotoxicity against human OVCAR8 cells after 48 hrs by SRB assay; type: functional; settings: OVCAR-8, 48 h; outline: as §1
[6] = system: NCI-H23; experiment: Cytotoxicity against human NCI-H23 cells after 48 hrs by SRB assay; type: functional; settings: NCI-H23, 48 h; outline: as §1
[7] = system: TK-10; experiment: Cytotoxicity against human TK10 cells after 48 hrs by SRB assay; type: functional; settings: TK-10, 48 h
Outline: (§3)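 NCI-60 screen: cells grown in RPMI 1640 with 5% FBS and 2 mM L-glutamine, plated at 5,000–40,000 cells/well by doubling time, and preincubated 24 h at 37 °C before drug. Drug was diluted from DMSO stock and given at five concentrations, 10−4 to 10−8 M, for 48 h. Cells fixed with cold TCA, SRB stained, OD read at 515 nm against time-zero and vehicle plates. LC50 taken as the concentration that halves cell population through cell death.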

[8] = system: SF-295; experiment: Cytotoxicity against human SF295 cells after 48 hrs by SRB assay; type: functional; settings: SF-295, 48 h; outline: as §1
[9] = Antileukemic activity against human AML01 cells after 24 hrs by annexin V/7-AAD staining-based flow cytometric analysis; type: functional, cell-based; outline: as §2
[10] = system: MDA-MB-231; experiment: Cytotoxicity against human MDA-MB-231 cells after 48 hrs by SRB assay; type: functional; settings: MDA-MB-231, 48 h; outline: as §1
[11] = system: MDA-MB-435; experiment: Cytotoxicity against human MDA-MB-435 cells after 48 hrs by SRB assay; type: functional; settings: MDA-MB-435, 48 h; outline: as §1
[12] = system: SK-MEL-2; experiment: Cytotoxicity against human SK-MEL-2 cells after 48 hrs by SRB assay; type: functional; settings: SK-MEL-2, 48 h; outline: as §1
[13] = system: HCT-116; experiment: Cytotoxicity against human HCT116 cells after 48 hrs by SRB assay; type: functional; settings: HCT-116, 48 h; outline: as §1
[14] = system: NCI-H460; experiment: Cytotoxicity against human NCI-H460 cells after 48 hrs by SRB assay; type: functional; settings: NCI-H460, 48 h; outline: as §1
[15] = Cytotoxicity against human Hs 578T cells after 48 hrs by SRB assay; type: functional; outline: as §1
[16] = system: DU-145; experiment: Cytotoxicity against human DU145 cells after 48 hrs by SRB assay; type: functional; settings: DU-145, 48 h; outline: as §1
[17] = system: SR; experiment: Cytotoxicity against human SR cells after 48 hrs by SRB assay; type: functional; outline: as §3
[18] = system: SK-OV-3; experiment: Cytotoxicity against human SKOV3 cells after 48 hrs by SRB assay; type: functional; settings: SK-OV-3, 48 h; outline: as §1
[19] = system: MOLT-4; experiment: Cytotoxicity against human MOLT4 cells after 48 hrs by SRB assay; type: functional; settings: MOLT-4, 48 h; outline: as §1
[20] = system: HCC 2998; experiment: Cytotoxicity against human HCC2998 cells after 48 hrs by SRB assay; type: functional; settings: HCC 2998, 48 h; outline: as §1
[21] = system: NCI-H226; experiment: Cytotoxicity against human NCI-H226 cells after 48 hrs by SRB assay; type: functional; settings: NCI-H226, 48 h; outline: as §1
[22] = system: SN12C; experiment: Cytotoxicity against human SN12C cells after 48 hrs by SRB assay; type: functional; outline: as §1
[23] = system: LOX IMVI; experiment: Cytotoxicity against human LOXIMVI cells after 48 hrs by SRB assay; type: functional; outline: as §1
[24] = system: HCT-15; experiment: Cytotoxicity against human HCT15 cells after 48 hrs by SRB assay; type: functional; settings: HCT-15, 48 h; outline: as §1
[25] = system: PC-3; experiment: Cytotoxicity against human PC3 cells after 48 hrs by SRB assay; type: functional; settings: PC-3, 48 h; outline: as §1
[26] = system: UACC-62; experiment: Cytotoxicity against human UACC62 cells after 48 hrs by SRB assay; type: functional; settings: UACC-62, 48 h; outline: as §3
[27] = system: U-251; experiment: Cytotoxicity against human U251 cells after 48 hrs by SRB assay; type: functional; settings: U-251, 48 h; outline: as §3
[28] = system: MCF7; experiment: Cytotoxicity against human MCF7 cells after 48 hrs by SRB assay; type: functional; settings: MCF7, 48 h
Outline: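 NCI-60 screen: cells in RPMI 1640 with 5% FBS and 2 mM L-glutamine, preincubated 24 h at 37 °C. Compound was then added for 48 h at five concentrations (10−4 to 10−8 M). Cells were fixed with cold TCA and stained with 0.4% SRB in 1% acetic acid, and OD read at 515 nm. GI50 is the concentration halving net protein increase versus control.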

[29] = system: CAKI-1; experiment: Cytotoxicity against human Caki1 cells after 48 hrs by SRB assay; type: functional; settings: CAKI-1, 48 h; outline: as §1
[30] = system: OVCAR-4; experiment: Cytotoxicity against human OVCAR4 cells after 48 hrs by SRB assay; type: functional; settings: OVCAR-4, 48 h; outline: as §1
[31] = system: RXF 393; experiment: Cytotoxicity against human RXF393 cells after 48 hrs by SRB assay; type: functional; settings: RXF 393, 48 h; outline: as §1
[32] = Cytotoxicity against human NCI-ADR-RES cells after 48 hrs by SRB assay; type: functional; outline: as §1
[33] = system: SNB-75; experiment: Cytotoxicity against human SNB75 cells after 48 hrs by SRB assay; type: functional; settings: SNB-75, 48 h; outline: as §1
[34] = read-out: LC50 (the source's name)

C=C1C(=O)O[C@H]2[C@H]1CC/C(COC(=O)NCCCCCCCCNC(=O)OC/C1=C/CC[C@@]3(C)O[C@H]3[C@H]3OC(=O)C(=C)[C@@H]3CC1)=C\CC[C@@]1(C)O[C@@H]21
GI50 [1]: 1290 nM
CC50 [1, 34]: 7490 nM
EC50 [2]: 2300 nM
GI50 [3]: 1700 nM
CC50 [3, 34]: 7260 nM
Ratio EC50 [4]: 2
GI50 [5]: 320 nM
CC50 [5, 34]: 6770 nM
GI50 [6]: 480 nM
CC50 [6, 34]: 4860 nM
GI50 [7]: 280 nM
CC50 [7, 34]: 2950 nM
GI50 [8]: 1950 nM
CC50 [8, 34]: 16200 nM
EC50 [9]: 2600 nM
GI50 [10]: 200 nM
LC50 [10]: 1240 nM
GI50 [11]: 240 nM
CC50 [11, 34]: 3740 nM
GI50 [12]: 600 nM
CC50 [12, 34]: 17000 nM
GI50 [13]: 190 nM
CC50 [13, 34]: 830 nM
GI50 [14]: 1750 nM
CC50 [14, 34]: 9020 nM
GI50 [15]: 1170 nM
CC50 [15, 34]: > 100000 nM
GI50 [16]: 1100 nM
LC50 (concentration killing half the cells) [16]: 4810 nM
GI50 [17]: 310 nM
CC50 [17, 34]: > 100000 nM
GI50 [18]: 3640 nM
CC50 [18, 34]: 35100 nM
GI50 [19]: 330 nM
CC50 [19, 34]: > 100000 nM
GI50 [20]: 1200 nM
CC50 [20, 34]: 5280 nM
GI50 [21]: 1810 nM
CC50 [21, 34]: 21100 nM
GI50 [22]: 260 nM
CC50 [22, 34]: 5490 nM
GI50 [23]: 170 nM
CC50 [23, 34]: 760 nM
GI50 [24]: 340 nM
CC50 [24, 34]: 4180 nM
GI50 [25]: 380 nM
LC50 (concentration killing half the cell population) [25]: 5200 nM
GI50 [26]: 190 nM
CC50 [26, 34]: 1720 nM
GI50 [27]: 570 nM
CC50 [27, 34]: 5130 nM
GI50 [28]: 220 nM
CC50 [28, 34]: 4300 nM
GI50 [29]: 650 nM
CC50 [29, 34]: 4790 nM
GI50 [30]: 520 nM
CC50 [30, 34]: 4630 nM
GI50 [31]: 160 nM
CC50 [31, 34]: 640 nM
GI50 [32]: 3910 nM
CC50 [32, 34]: 82000 nM
GI50 [33]: 1250 nM
CC50 [33, 34]: 9840 nM
